Data on 11 compounds can be found in ChEMBL document CHEMBL1125633, “1H-imidazo[4,5-c]quinolin-4-amines: novel non-xanthine adenosine antagonists” (J Med Chem, 1991).

Structures are written as SMILES.

The target of assay [1] is T1, Adenosine receptor A1 (Bos taurus, UniProt P28190).
T1 sequence (P28190 whole entry): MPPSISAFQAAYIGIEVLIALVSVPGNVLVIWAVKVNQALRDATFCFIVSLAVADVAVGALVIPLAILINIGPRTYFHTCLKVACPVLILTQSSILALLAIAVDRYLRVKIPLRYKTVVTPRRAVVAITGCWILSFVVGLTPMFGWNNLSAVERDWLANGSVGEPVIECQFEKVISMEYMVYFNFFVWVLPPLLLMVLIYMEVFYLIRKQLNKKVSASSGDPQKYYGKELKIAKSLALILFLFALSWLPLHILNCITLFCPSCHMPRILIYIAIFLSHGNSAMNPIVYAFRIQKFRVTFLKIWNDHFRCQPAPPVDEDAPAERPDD
Briefly: Displacement of [3H]CPX from adenosine A1 receptor of calf brain cortical membrane. Summed up: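 Calf brain cortical membranes, about 15 μg protein, incubated with 0.1 nM [3H]CPX in 50 mM Tris-HCl pH 7.4 for 1 h at 25 °C in duplicate. Nonspecific binding was defined with 10 μM R-PIA. DMSO was at most 1% final. Filter-bound radioactivity was counted. Means of three experiments.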
A general note: Loss of bound radioactivity is the signal in a displacement assay; it reports binding, not function.

Assay [2] concerns the target T2, Adenosine A2 receptor (Rattus norvegicus, UniProt P29276+P30543). Briefly: (§1) Binding affinity for adenosine A2 receptor using [3H]NECA in rat striatal membrane. It counts as cell membranes, Striatum.
Assay [3] deals with T3, Adenosine receptor A1 (Rattus norvegicus, UniProt P25099).
T3 sequence (P25099 whole entry): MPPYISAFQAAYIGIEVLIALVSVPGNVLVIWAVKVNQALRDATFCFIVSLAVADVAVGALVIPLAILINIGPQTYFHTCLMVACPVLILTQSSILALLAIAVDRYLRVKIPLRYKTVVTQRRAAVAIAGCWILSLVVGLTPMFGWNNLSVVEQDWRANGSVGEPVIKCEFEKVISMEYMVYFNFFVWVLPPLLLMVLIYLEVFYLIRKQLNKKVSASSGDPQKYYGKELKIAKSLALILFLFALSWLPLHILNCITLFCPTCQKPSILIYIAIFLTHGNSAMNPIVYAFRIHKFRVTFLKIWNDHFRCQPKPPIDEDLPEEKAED
Briefly: Displacement of [3H]CPX from adenosine A1 receptor of rat brain cortical membrane.

The target of assay [4] is Adenosine A2 receptor (Rattus norvegicus) (UniProt P29276+P30543). In words: Inhibitory binding activity for adenosine A2 receptor using [3H]NECA in rat striatal membrane at 1 uM. The following applies: Striatum. It counts as cell membranes. The method, boiled down:
(§2)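 Rat striatal membranes from male Wistar rats, treated with 2 IU/mL adenosine deaminase for 30 min at 37 °C. Binding used about 50 μg protein and 4 nM [3H]NECA in 50 mM Tris-HCl, 10 mM MgCl2, pH 7.7, with 50 nM CPA added to block A1 sites. Nonspecific binding was defined with 100 μM CPA. Incubation 1 h at 25 °C in duplicate, ended by filtration and scintillation counting.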

For assay [5], the target named is Adenosine receptors; A1 & A2 (Rattus norvegicus) (UniProt P29276+P25099+P30543). In words: Ratio of Ki for adenosine A2 and A1 receptors. It counts as protein assay.
Assay [6] has as its target T2, Adenosine A2 receptor. Described as §1. It counts as cell membranes, Striatum. Summed up:
as §2
The source holds these as a separate data set.

For the compound `c1ccc2c3nc(C4CCCC4)nc-3c(NC3CCCC3)[nH]c2c1`, the Ki in assay [1] was 0.0091 µM; in assay [2] it was 0.45 µM; in assay [3] it was 0.039 µM.
Consider `c1ccc(Nc2nc3ccccc3c3[nH]c(C4CCCC4)nc23)cc1`, for which the values for the Ki in assay [1] and in assay [3] were 0.023 µM and 0.23 µM, respectively. This compound showed an inhibition in assay [4] of 6%.
For `Nc1[nH]c2ccccc2c2nc(C3CCCC3)nc1-2`, the Ratio in assay [5] was 3. Moreover, the values for the inhibition constant Ki in assay [1], in assay [2] and in assay [3] were 0.29 µM, 0.74 µM and 0.27 µM, respectively.
The like results for `C[C@H](Cc1ccccc1)Nc1[nH]c2ccccc2c2ncnc1-2` were, in that order, 2.6, 0.074 µM, 0.81 µM and 0.31 µM.
The like results for `c1ccc2c3ncnc-3c(NC3CCCC3)[nH]c2c1` were, in that order, 6.7, 0.01 µM, 0.29 µM and 0.043 µM.
Take `Nc1[nH]c2ccccc2c2ncnc1-2`: the Ratio in assay [5] was 0.9. The Ki in assay [6] turned out to be 1.4 µM; in assay [1], 1.7 µM; in assay [3], 1.6 µM.
The like results for `c1ccc(Nc2[nH]c3ccccc3c3ncnc2-3)cc1` were, in that order, 5, 10.5 µM, 0.49 µM and 2.1 µM.
Regarding `c1ccc(-c2nc3c(NC4CCCC4)[nH]c4ccccc4c-3n2)cc1`, the results for the Ki in assay [1], in assay [2] and in assay [3] were 0.0015 µM, 0.45 µM and 0.01 µM, respectively.
The corresponding values for `Nc1[nH]c2ccccc2c2nc(-c3ccccc3)nc1-2` are 0.017 µM, 0.29 µM and 0.034 µM.
With `C[C@@H](Cc1ccccc1)Nc1[nH]c2ccccc2c2ncnc1-2`, in assay [5], the Ratio amounted to 1.9. Besides, the Ki in assay [1] turned out to be 0.46 µM; in assay [2], 2.8 µM; in assay [3], 1.5 µM.
For `c1ccc(Nc2[nH]c3ccccc3c3nc(-c4ccccc4)nc2-3)cc1`, the Ki in assay [1] was 0.05 µM; in assay [3], 0.46 µM. This compound yielded an inhibition in assay [4] of 9%.

As a reminder, the Ki is the dissociation constant of the complex between target and ligand, obtained from inhibition or displacement. Lower therefore signals a stronger hold on the target. Usually inhibition stands for how much of the control response was suppressed.
